Where “and” joins values, the source holds several entries; their conditions need not be identical. Identical values can stand only once. Calls of active or inactive are those of the source. The rule behind the calls is not given here.
What was measured:
[1] = test system: Rattus norvegicus; assay: Maximum % decrease of blood glucose (deltaBG) was observed within 4 hour after administration orally at 5 mg/kg dose to fasted adult female rats versus a control group; NS =' not significant'; assay type: functional, organism-based; parameters: dose 5 mg/kg
Outline: (§1)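 Female Wistar rats (Chbb THOM, SPF, 200-220 g), fasted 24 h, dosed orally by gavage as suspension in 1.5% Tylose methylcellulose (10 mL/kg). Whole blood from retrobulbar plexus under light halothane, deproteinized with 0.33 M HClO4; glucose by hexokinase/G6PDH, hourly up to 4 h. % decrease vs control group (N = 7), Student's t-test, P ≤ 0.05.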

[2] = test system: Rattus norvegicus; assay: Maximum % decrease of blood glucose (deltaBG) was observed within 4 hour after administration orally at 0.3 mg/kg dose to fasted adult female rats versus a control group; assay type: functional; details: route oral; outline: as §1
[3] = test system: Rattus norvegicus; assay: Half-maximal effective dose was measured on rat blood glucose after administrating at 4 hr; assay type: functional
Outline: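 Adult fasted female Wistar rats (Chbb THOM, SPF, 200-220 g), food withdrawn 24 h; oral gavage of suspension in 1.5% Tylose (methylcellulose), 10 mL/kg. Retrobulbar blood under light halothane; glucose by hexokinase/G6PDH after HClO4 deproteinization, hourly to 4 h. ED50 from fit of glucose vs dose, y = b + [a × k/(k + x^nH)], Hill coefficient nH.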

[4] = species: Rattus norvegicus; details: Blood, 0.1 mg/kg
[5] = test system: Rattus norvegicus; assay: Maximum % decrease of blood glucose (deltaBG) was observed within 4 hour after administration orally at 0.1 mg/kg dose to fasted adult female rats versus a control group; NS =' not significant'; assay type: functional, organism-based; parameters: dose 0.1 mg/kg; outline: as §1
[6] = species: Rattus norvegicus; details: Blood, 0.1 mg/kg; remark: listed apart in the source
[7] = species: Rattus norvegicus; details: Blood, 0.1 mg/kg; remark: listed apart in the source
[8] = test system: Rattus norvegicus; assay: Maximum % decrease of blood glucose (deltaBG) was observed within 3 hour after administration orally at 0.1 mg/kg dose to fasted adult female rats versus a control group; NS =' not significant'; assay type: functional, organism-based; parameters: dose 0.1 mg/kg; outline: as §1
[9] = test system: Rattus norvegicus; assay: Maximum % decrease of blood glucose (deltaBG) was observed within 4 hour after administration orally at 100 mg/kg dose to fasted adult female rats versus a control group; NS =' not significant'; assay type: functional, organism-based; parameters: dose 100 mg/kg; outline: as §1
[10] = test system: Rattus norvegicus; assay: Maximum % decrease of blood glucose (deltaBG) was observed within 4 hour after administration orally at 0.01 mg/kg dose to fasted adult female rats versus a control group; NS =' not significant'; assay type: functional, organism-based; parameters: dose 0.01 mg/kg; outline: as §1
[11] = test system: Rattus norvegicus; assay: Maximum % decrease of blood glucose (deltaBG) was observed within 4 hour after administration orally at 0.1 mg/kg dose to fasted adult female rats versus a control group; assay type: functional; details: route oral; outline: as §1
[12] = test system: Rattus norvegicus; assay: Maximum % decrease of blood glucose (deltaBG) was observed within 4 hour after administration orally at 0.4 mg/kg dose to fasted adult female rats versus a control group; assay type: functional; details: route oral; outline: as §1
[13] = test system: Rattus norvegicus; assay: Maximum % decrease of blood glucose (deltaBG) was observed within 4 hour after administration orally at 10 mg/kg dose to fasted adult female rats versus a control group; NS =' not significant'; assay type: functional, organism-based; parameters: dose 10 mg/kg; outline: as §1
[14] = test system: Rattus norvegicus; assay: Maximum % decrease of blood glucose (deltaBG) was observed within 4 hour after administration orally at 0.01 mg/kg dose to fasted adult female rats versus a control group; assay type: functional; details: route oral; outline: as §1
[15] = test system: Rattus norvegicus; assay: Maximum % decrease of blood glucose (deltaBG) was observed within 3 hour after administration orally at 0.1 mg/kg dose to fasted adult female rats versus a control group; assay type: functional; details: route oral; outline: as §1
[16] = test system: Rattus norvegicus; assay: Maximum % decrease of blood glucose (deltaBG) was observed within 1 hour after administration orally at 0.1 mg/kg dose to fasted adult female rats versus a control group; assay type: functional; details: route oral; outline: as §1
[17] = test system: Rattus norvegicus; assay: Maximum % decrease of blood glucose (deltaBG) was observed within 2 hour after administration orally at 0.1 mg/kg dose to fasted adult female rats versus a control group; assay type: functional; details: route oral; outline: as §1
[18] = test system: Rattus norvegicus; assay: Maximum % decrease of blood glucose (deltaBG) was observed within 0.5 hour after administration orally at 0.1 mg/kg dose to fasted adult female rats versus a control group; assay type: functional; details: route oral
[19] = test system: Rattus norvegicus; assay: Maximum % decrease of blood glucose (deltaBG) was observed within 4 hour after administration orally at 0.5 mg/kg dose to fasted adult female rats versus a control group; assay type: functional; details: route oral; outline: as §1
[20] = test system: Rattus norvegicus; assay: Maximum % decrease of blood glucose (deltaBG) was observed within 2 hour after administration orally at 0.5 mg/kg dose to fasted adult female rats versus a control group; assay type: functional; details: route oral; outline: as §1
[21] = test system: Rattus norvegicus; assay: Maximum % decrease of blood glucose (deltaBG) was observed within 3 hour after administration orally at 0.5 mg/kg dose to fasted adult female rats versus a control group; assay type: functional; details: route oral; outline: as §1
[22] = test system: Rattus norvegicus; assay: Maximum % decrease of blood glucose (deltaBG) was observed within 1 hr after administration orally at 0.5 mg/kg dose to fasted adult female rats versus a control group; assay type: functional; details: route oral; outline: as §1
[23] = test system: Rattus norvegicus; assay: Maximum % decrease of blood glucose (deltaBG) was observed within 4 hour after administration orally at 0.6 mg/kg dose to fasted adult female rats versus a control group; assay type: functional; details: route oral; outline: as §1
[24] = test system: Rattus norvegicus; assay: Maximum % decrease of blood glucose (deltaBG) was observed within 4 hour after administration orally at 50 mg/kg dose to fasted adult female rats versus a control group; assay type: functional; details: route oral; outline: as §1
[25] = test system: Rattus norvegicus; assay: Maximum % decrease of blood glucose (deltaBG) was observed within 1 hour after administration orally at 0.5 mg/kg dose to fasted adult female rats versus a control group; assay type: functional; details: route oral; outline: as §1
[26] = test system: Rattus norvegicus; assay: Maximum % decrease of blood glucose (deltaBG) was observed within 4 hour after administration orally at 1 mg/kg dose to fasted adult female rats versus a control group; assay type: functional; details: route oral, 1 mg/kg; outline: as §1
[27] = test system: Rattus norvegicus; assay: Maximum % decrease of blood glucose (deltaBG) was observed within 4 hour after administration orally at 0.25 mg/kg dose to fasted adult female rats versus a control group; assay type: functional; details: route oral
Outline: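 Adult female Wistar rats (Chbb THOM, SPF; 200-220 g) fasted 24 h, N=7 per group. Compound suspended in 1.5% methylcellulose (Tylose) and dosed by oral gavage at 10 mL/kg. Retrobulbar blood was drawn under light halothane hourly for up to 4 h. Glucose was read by hexokinase/G6PDH after HClO4 deproteinisation. Value is the maximum % fall versus vehicle controls; Student's t-test, P ≤ 0.05.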

[28] = test system: Rattus norvegicus; assay: Maximum % decrease of blood glucose (deltaBG) was observed within 4 hour after administration orally at 50 mg/kg dose to fasted adult female rats versus a control group; NS =' not significant'; assay type: functional, organism-based; parameters: dose 50 mg/kg; outline: as §1
[29] = test system: Rattus norvegicus; assay: Maximum % decrease of blood glucose (deltaBG) was observed within 4 hour after administration orally at 100 mg/kg dose to fasted adult female rats versus a control group; assay type: functional; details: route oral; outline: as §1
[30] = test system: Rattus norvegicus; assay: Maximum % decrease of blood glucose (deltaBG) was observed within 4 hour after administration orally at 25 mg/kg dose to fasted adult female rats versus a control group; assay type: functional; details: route oral; outline: as §1
[31] = Rattus norvegicus, Blood, 4 h, read-out: ED50

CC(NC(=O)Cc1ccc(C(=O)O)cc1)c1cc(Cl)ccc1N1CCCCCC1 (stereo not given)
Delta BG [1]: Not significant

COc1ccc(Cl)cc1C(=O)NCCc1ccc(S(=O)(=O)NC(=O)NC2CCCCC2)cc1 [GLYBURIDE]
Delta BG [2]: -25% | ED50 [3, 31]: 0.255 mg/kg | Delta BG [4]: inactive | Delta BG [5]: inactive | Delta BG [6]: inactive | Delta BG [7]: inactive | Delta BG [8]: inactive

O=C(NCCc1ccccc1)c1cc(Cl)ccc1N1CCCCCCCC1
Delta BG [9]: Not significant

CCOc1cc(CC(=O)NC(CC)c2ccccc2N2CCCCC2)ccc1C(=O)O (stereo not given)
Delta BG [10]: Not significant | Delta BG [11]: -42%

O=C(Cc1ccc(C(=O)O)cc1)N[C@@H](c1ccccc1)c1ccccc1N1CCCCC1
Delta BG [12]: -33%

CC(NC(=O)Cc1ccc(S(N)(=O)=O)cc1)c1ccccc1N1CCCCC1 (stereo not given)
Delta BG [13]: Not significant

CCOc1cc(CC(=O)N[C@@H](CC(C)C)c2ccccc2N2CCCCC2)ccc1C(=O)O (stereo in doubt; 6al) [REPAGLINIDE]
ED50 [3]: 0.022 mg/kg | Delta BG ([11]; 0.1 mg/kg): -44% | Delta BG [14]: -19%

CCC1=C(C)CN(C(=O)NCCc2ccc(S(=O)(=O)NC(=O)N[C@H]3CC[C@H](C)CC3)cc2)C1=O [GLIMEPIRIDE]
Delta BG [2]: -35% | Delta BG [15]: -14% | Delta BG [16]: -17% | ED50 [3, 31]: 0.182 mg/kg | Delta BG [11]: -18% | Delta BG [17]: -18% | Delta BG [18]: -8%

CCCC(NC(=O)Cc1ccc(C(=O)O)cc1)c1ccccc1N1CCCCC1 (stereo not given)
Delta BG [19]: -18% | Delta BG [15]: -16% | Delta BG [20]: -34% | Delta BG [16]: -27% | ED50 [3, 31]: 0.07 mg/kg | Delta BG [21]: -23% | Delta BG ([11]; 0.1 mg/kg): -27% and -9% | Delta BG [17]: -17% | Delta BG [22]: -42%

O=C(Cc1ccc(C(=O)O)cc1)NC(c1ccccc1)c1ccccc1N1CCCCC1 (stereo not given)
ED50 [3, 31]: 0.38 mg/kg | Delta BG [12]: -23% | Delta BG [23]: -36%

CCCC(NC(=O)Cc1ccccc1)c1ccccc1N1CCCCC1 (stereo not given)
Delta BG [24]: -10%

CCCC(NCCc1ccc(C(=O)O)cc1)c1ccccc1N1CCCCC1 (stereo not given)
Delta BG [13]: Not significant

CCCC(NC(=O)Cc1ccc(C(=O)O)c(OCC)c1)c1ccccc1N1CCCCC1 (stereo not given)
Delta BG [19]: -35% | Delta BG [15]: -25% | Delta BG [20]: -36% | Delta BG [16]: -32% | Delta BG [21]: -34% | Delta BG [25]: -43% | Delta BG ([11]; 0.1 mg/kg): -32% and -18% | Delta BG [17]: -30%

O=C(O)c1ccc(CCNC(=O)c2cc(Cl)ccc2N2CCCCCCCC2)cc1
Delta BG [19]: -33% | ED50 [3, 31]: 0.38 mg/kg | Delta BG [26]: -40% and -39% | Delta BG [27]: -13% and -18%

CC(NC(=O)Cc1ccc(-c2nn[nH]n2)cc1)c1ccccc1N1CCCCC1 (stereo not given)
Delta BG [28]: Not significant

CC(C)(NC(=O)Cc1ccc(C(=O)O)cc1)c1cc(Cl)ccc1N1CCCCC1
Delta BG [13]: Not significant

CCOc1cc(CC(=O)N[C@@H](CC(C)C)c2ccccc2N2CCCCC2)ccc1C(=O)O (stereo in doubt; (S)-6al) [REPAGLINIDE]
Delta BG [15]: -34% | Delta BG [16]: -47% | ED50 [3]: 0.01 mg/kg | Delta BG ([11]; 0.1 mg/kg): -47% | Delta BG [17]: -40% | Delta BG [14]: -21% | Delta BG [18]: -42%

CCCC(NC(=O)Cc1ccc(C(=O)O)c(OC)c1)c1ccccc1N1CCCCC1 (stereo not given)
Delta BG [19]: -31% | Delta BG [20]: -39% | Delta BG [16]: -43% | Delta BG [21]: -37% | Delta BG [25]: -42% | Delta BG [11]: -43% | Delta BG [5]: Not significant | Delta BG [17]: -27% | Delta BG [18]: -38% | Delta BG [8]: Not significant

O=C(O)c1ccc(CCNC(=O)c2cccc(Cl)c2)cc1
Delta BG [29]: -23%

CC(NC(=O)Cc1ccc(C(=O)O)cc1)c1cccc(N2CCCCC2)c1 (stereo not given)
Delta BG [30]: -15%

From ChEMBL document CHEMBL1131436, “Repaglinide and related hypoglycemic benzoic acid derivatives” (1998)
